# Rows were chosen to be rich in hits. Some 2.1% of all compounds tested hit in one or more screens of this group.
# ASAP1 inh: ASAP1 ArfGAP inhibition | ASAP1-stimulated ARF1 GTP hydrolysis, GDP FP detection | inhibition, % at 16.5 µM | 360,000 tested, 0.19% active | AID 624377; in the data active means inhibition above about 25%;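 further: 0% = vehicle with enzyme and substrate and 100% = no enzyme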
# Target sequence (Q9ULH1 325-724 limits assumed): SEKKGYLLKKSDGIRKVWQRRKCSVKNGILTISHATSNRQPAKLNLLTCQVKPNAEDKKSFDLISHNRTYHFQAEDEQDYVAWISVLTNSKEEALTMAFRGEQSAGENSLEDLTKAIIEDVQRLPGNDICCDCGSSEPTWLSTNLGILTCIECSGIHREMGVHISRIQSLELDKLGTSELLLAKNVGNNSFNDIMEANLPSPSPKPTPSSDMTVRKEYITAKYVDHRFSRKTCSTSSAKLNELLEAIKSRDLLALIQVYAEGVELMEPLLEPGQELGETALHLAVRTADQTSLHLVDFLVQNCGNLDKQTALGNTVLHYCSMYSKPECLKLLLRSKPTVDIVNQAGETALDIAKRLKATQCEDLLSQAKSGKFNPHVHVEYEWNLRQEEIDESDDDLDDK
# A3A deaminase: blocks human APOBEC3A ssDNA deamination. P31941. recombinant A3A, FAM/TAMRA ssDNA deamination fluorescence. inhibition, % at 20 µM. 330,000 tested, 0.41% active. AID 493011;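 active means at least 40% inhibition at 20 µM here, with at most 30% in a related deaminase screen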;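 further: plate controls were A3A with DMSO for no effect and wells lacking A3A enzyme for full effect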
# Mot1-301 SUMO: blocks SUMOylation pathway, rescuing yeast Mot1-301 growth; growth rescue, % at 18.8 µM; 320,000 tested, 1% active; AID 2716; S. cerevisiae Mot1-301 growth rescue, ATP luminescence, 38.5C; percent above DMSO median, 100 means doubled;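 active means every valid replicate shows activation above 250% relative to neutral control wells; inactive means the rest, any valid replicate at or below 250%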;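 further: OY570 slx delta 5 strain wells were the positive control but not used for scaling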
# ARFGAP1 inhibitor: inhibitors of rat ARFGAP1; AID 651572; Arfgap1-stimulated ARF1 GTP hydrolysis, GDP FP detection; Q62848; inhibition, % at 16.5 µM; 360,000 tested, 0.26% active;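 active means inhibition above a per-plate limit, mean inhibition of low control wells plus 3 SD, cut at about 25% in these data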;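 further: 0% = DMSO wells with enzyme and 100% = wells lacking Arfgap1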
#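 Material: truncated rat Arfgap1 GAP domain; Incubation: compound-enzyme preincubation 20 min, reaction 120 min, detection 60 min, 25 °C; Read-out: percent inhibition of Arfgap1-stimulated GTP hydrolysis; Technique: FP, GDP Alexa 633 tracer displaced from anti-GDP antibody, 620/688 nm; Controls: No-Arfgap1 wells (100%) versus DMSO full-reaction wells (0%); Replication: single well per compound.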
# C2C12 statin: suppression of simvastatin myotoxicity; C2C12 myotubes + simvastatin, ATP luminescence, 48 h; scaled: DMSO 0, geranylgeraniol control 100; rescue of ATP level, % at 7.49 µM; 330,000 tested, 0.78% active; AID 602340;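 active means mean ATP rescue above about 67%, or every replicate alone reaching that limit, limit read from the data, passing the limit was not always enough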;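 further: myotubes were challenged with 10 µM simvastatin during compound exposure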
# APOBEC3G inh: APOBEC3G (human) deaminase inhibition; Q9HC16; recombinant A3G, ssDNA deamination FAM/TAMRA fluorescence; inhibition, % at 20 µM; 330,000 tested, 0.28% active;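 active means inhibition of at least 40% at 20 µM, with no more than 30% in the related APOBEC3A deaminase screen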;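 further: plate controls were DMSO wells with A3G for no effect and wells lacking A3G enzyme for full effect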
# A3G conf: APOBEC3G (human) deaminase inhibition, confirmed. recombinant A3G ssDNA deaminase, UDG/FAM-TAMRA fluorescence. 890 tested, 72% active. inhibition, % at 20 µM. shares compounds with APOBEC3G inh;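 active means inhibition reaching a set limit in any replicate at 20 µM, the limit being 80% of the first screen's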
# UDG ctr A3G: E. coli UDG inhibition in APOBEC3G counter-screen | shares compounds with APOBEC3G inh | AID 504715 | inhibition, % at 20 µM | UDG counterscreen, FAM/TAMRA oligo fluorescence | 710 tested, under 10 active;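 active means compounds giving 40% or more inhibition at 20 µM in any one of the three replicates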;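 further: plate controls were DMSO wells with UDG and oligo for no effect and DMSO wells lacking both for full effect; inhibitors lower the FAM signal released by uracil excision and alkaline cleavage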
# * hit, by the source's call; ? = inconclusive; nt = no result shown.
SMILES,ASAP1 inh,A3A deaminase,Mot1-301 SUMO,ARFGAP1 inhibitor,C2C12 statin,APOBEC3G inh,A3G conf,UDG ctr A3G
COc1ccc(NC(=O)c2ccc(-n3cncn3)c([N+](=O)[O-])c2)cc1OC,7,0,-8,-8,-9,-4,nt,nt
COc1ccc(NC(=O)CCSc2nnnn2C)cc1,0,7,-7,6,6,0,nt,nt
COC(=O)c1c(-c2ccc(C(C)(C)C)cc2)csc1NC(=O)C1C2CCC(O2)C1C(=O)O (centres undefined),-8,0,7,0,nt,58*,24*,-4
Cc1cc(-c2n[nH]c(=S)n2CC(C)C)cs1,4,1,-1,13,nt,49*,66*,-5
C[C@H]1CCCCO[C@H](CN(C)C(=O)c2ccccc2)[C@@H](C)CN([C@@H](C)CO)C(=O)c2cc(NS(=O)(=O)c3cccs3)ccc2O1,nt,nt,nt,nt,1,nt,nt,nt
CCOC(=O)c1ccc(NC(=O)c2ccccc2[N+](=O)[O-])cc1,5,-3,-4,6,6,-10,nt,nt
CC(=O)N1[C@@H]2c3ccc(C4=CCCCC4)c(=O)n3C[C@@H]2[C@@H](CO)[C@@H]1C(=O)N1CCCCC1,nt,nt,nt,nt,-1,nt,nt,nt
CO[C@@H]1CN(C)C(=O)c2cc(NC(=O)C3CC3)ccc2OC[C@H](C)N(C(=O)C2CCOCC2)C[C@@H]1C,nt,nt,nt,nt,9,nt,nt,nt
CC=Cc1ccc2n(c1=O)C[C@@H]1[C@@H](CO)[C@H](C(=O)NCc3ccccc3)N(S(C)(=O)=O)[C@H]21 (mixture of isomers),nt,nt,nt,nt,14,nt,nt,nt
Cc1ccc(-c2n[nH]c(=S)n2C)cc1Cl,-3,-14,4,-5,4,50*,61*,-3
COc1cc2c(cc1NC(=O)c1ccncc1)oc1ccccc12,nt,2,290,nt,nt,0,nt,nt
O=C(CNc1cc(S(=O)(=O)N2CCOCC2)ccc1N1CCOCC1)Nc1cccc(C(F)(F)F)c1,15,2,3,9,5,41*,3,nt
O=C(Nc1cc(Cl)cc(Cl)c1)N[C@@H]1CC[C@@H](CCNS(=O)(=O)c2cccc(F)c2)O[C@H]1CO,nt,nt,nt,nt,-19,nt,nt,nt
S=c1[nH]nc(-c2ccccn2)n1/N=C/c1ccc(Cl)c(Cl)c1,-7,15,0,-20,nt,46*,45*,-4
CC1(C)CC(=O)C(C(=O)c2ccccc2)C(=O)C1,-12,-4,-15,-1,8,-13,nt,nt
O=C(O)c1ccccc1NS(=O)(=O)c1cccc(-n2sc3ccccc3c2=O)c1,9,6,-35,-15,?,78*,87*,-2
O=C(Nc1ccc(N2CCOCC2)c(S(=O)(=O)Nc2ccc(Cl)cc2)c1)c1cnccn1,-11,0,-8,5,17,46*,60*,-3
COc1ccc(NC(=O)N(C)C[C@H]2OCc3ccccc3-c3ccccc3C(=O)N([C@@H](C)CO)C[C@@H]2C)c(OC)c1,nt,nt,nt,nt,-4,nt,nt,nt
O=C(Nc1ccc2ncccc2c1)c1ccccc1,-10,29,9,5,3,9,nt,nt
C[C@H]1CN([C@@H](C)CO)S(=O)(=O)c2ccc(-c3ccc(C#N)cc3)cc2O[C@H]1CN(C)C,nt,nt,nt,nt,2,nt,nt,nt
CC(NC(=O)c1sc2cc([N+](=O)[O-])ccc2c1Cl)C(C)(C)C (centres undefined),-2,1,21,1,11,55*,69*,-3
CCC(CC)c1nnc(NC(=O)COc2ccc3c(c2)OCO3)s1,7,3,10,1,15,45*,47*,0
C[C@H](CO)N1C[C@H](C)[C@H](CN(C)C(=O)Nc2ccc(C(F)(F)F)cc2)Oc2ccc(NS(=O)(=O)c3ccc(F)cc3)cc2C1=O,nt,nt,nt,nt,41,nt,nt,nt
CCCNC(=O)Nc1ccc2c(c1)C(=O)N(C)C[C@@H](OC)[C@@H](C)CN(C(=O)C1CCOCC1)[C@@H](C)CO2,nt,nt,nt,nt,6,nt,nt,nt
O=C(NCCCc1ccccc1)[C@@H]1Cc2ccccc2CN1,-4,-6,-11,9,-15,62*,20*,5
Cc1ccc(Nc2nnns2)cc1,-14,2,0,13,nt,41*,27*,-4

# High-throughput results from PubChem BioAssay.
